# CHO parental Ca: ATP-evoked calcium signal inhibitors, parental CHO, primary screen, counter-screen for OX1R antagonist project, cell-based, fluorescence, Fluo-8 calcium dye; parental CHO-K1, ATP-induced calcium, Fluo-8 fluorescence; inhibition, % at 5.6 µM; 0.63% of 330,000 active; AID 463079, 2010;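 active means inhibition above that plate's mean sample inhibition plus 3 SD, cut at about 26% in these data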;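 further: 0% = ATP-challenged DMSO wells and 100% = DMSO wells without ATP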
#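 Test system: parental CHO cells; detection: calcium-sensitive Fluo-8 fluorescence; evaluation: percent inhibition of calcium signal; also added: ATP as calcium-mobilizing challenge; repeats: one well per compound; control set: ATP-challenged DMSO wells low, unchallenged DMSO wells high; compound: single nominal dose of 5.6 µM per compound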
# TRPN1 ag: zebrafish TRPN1 channel agonists, primary screen, cell-based, HEK293, calcium fluorescence; transient receptor potential cation channel N1 (TRPN1/NompC), Danio rerio; HEK293 zebrafish TRPN1-YFP, Fluo-8 calcium fluorescence; 100% = response to 87 µM carbachol; activation, % at 3 µM; 0.18% of 220,000 active; AID 1424, 2008;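 active means activation above its plate's cutoff, the mean activation of test wells on that plate plus 3 SD, cut at about 19% in these data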;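 further: 0% = DMSO alone and 100% = 87 µM carbachol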
#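 Material – zebrafish TRPN1-YFP in HEK293 cells · Doses – 3 µM single point · Schedule – dye 1 h 37 °C plus 30 min RT · Signal – Fluo-8 calcium fluorescence, excitation 470-495 nm, emission 515-575 nm · Read-out – % activation versus carbachol response · Control set – carbachol high, DMSO low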
# OX1R antag-1: antagonists of human orexin 1 receptor (OX1R) | 1.8% of 330,000 active | inhibition, % at 6.6 µM | OX1R-expressing cells, FRET antagonist read-out; in the data active means inhibition mostly above about 38%, no sharp cut-off; inactive means mostly below about 40%;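 further: 0% = agonist challenge alone and 100% = reference antagonist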
# OX1R antag-2: OX1R (HCRTR1) antagonists, primary screen, fluorescence, CHO/OX1R cells, Fluo-8 calcium, orexin A. 0.43% of 330,000 active. Fluo-8 calcium fluorescence. inhibition, % at 5 µM. AID 434989, 2010. Orexin/Hypocretin receptor type 1 (Homo sapiens), O43613;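 active means inhibition above its plate's threshold, mean inhibition of all tested compounds on the plate plus 3 SD, cut at about 37% in these data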;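 further: 0% = orexin A challenge wells and 100% = SB-334867-A antagonist wells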
# TRPML3 agonist: human TRPML3 channel agonists, primary screen, cell-based, HEK293 TRPML3-YFP, Fluo-8 calcium fluorescence, 3 µM | 100% = the carbachol control signal | activation, % at 3 µM | Mucolipin-3 (Homo sapiens), Q8TDD5 | 0.29% of 220,000 active;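 active means activation above its plate's cutoff, the mean activation of the plate's test wells plus 3 SD, cut at about 12% in these data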;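 further: 0% = DMSO only wells and 100% = carbachol wells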
# Target sequence (Q8TDD5 whole entry, looked up): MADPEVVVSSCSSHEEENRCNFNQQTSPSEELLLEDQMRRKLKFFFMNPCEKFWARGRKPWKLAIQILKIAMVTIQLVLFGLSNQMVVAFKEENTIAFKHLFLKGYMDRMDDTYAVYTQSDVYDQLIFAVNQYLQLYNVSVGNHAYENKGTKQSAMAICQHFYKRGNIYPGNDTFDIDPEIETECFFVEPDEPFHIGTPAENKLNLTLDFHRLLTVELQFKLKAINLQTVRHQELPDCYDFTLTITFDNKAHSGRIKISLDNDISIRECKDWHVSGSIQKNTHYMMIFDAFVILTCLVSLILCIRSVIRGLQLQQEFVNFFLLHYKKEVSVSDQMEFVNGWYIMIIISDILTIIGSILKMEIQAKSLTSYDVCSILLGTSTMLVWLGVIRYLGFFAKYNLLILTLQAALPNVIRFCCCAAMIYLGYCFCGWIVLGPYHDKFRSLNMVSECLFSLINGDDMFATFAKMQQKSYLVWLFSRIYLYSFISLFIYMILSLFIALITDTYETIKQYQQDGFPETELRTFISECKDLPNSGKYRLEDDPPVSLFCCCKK
#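 Material: HEK293 cells stably carrying human TRPML3-YFP; compound dosing: single dose, 3 µM final nominal compound, 0.3% DMSO final; incubation: 1-h 37 °C dye load, 5-s basal, 120-s post-compound reads; technique: Fluo-8 intracellular calcium fluorescence, excitation 470-495 nm, emission 515-575 nm; read-out basis: percent activation from peak-to-basal fluorescence ratio, scaled between DMSO and carbachol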
# OX1R Ca confirm: OX1R (HCRTR1) antagonists, confirmation, fluorescence, CHO/OX1R cells, Fluo-8 calcium, orexin A; shares compounds with OX1R antag-2; orexin A calcium Fluo-8 fluorescence; inhibition, % at 5 µM; 38% of 1,100 active; AID 492963, 2010; in the data active means inhibition above about 29%;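 further: 0% = agonist challenge alone and 100% = reference antagonist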
# CHO Ca triplic: ATP-evoked calcium inhibition in parental CHO, counter-screen for OX1R antagonist project, cell-based, fluorescence, CHO-K1, triplicate; AID 492965, 2010; shares compounds with OX1R antag-2; ATP-induced calcium, Fluo-8 fluorescence; inhibition, % at 5.6 µM; 9.3% of 1,100 active;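 active means inhibition above a per-plate limit, the mean inhibition of that plate's test compounds plus 3 SD, cut at about 25% in these data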;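 further: 0% = ATP challenge with DMSO and 100% = DMSO without ATP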
# * = called active by the depositor; / = no result shown. An excerpt weighted towards active compounds, which were near 2.5% of everything screened.
SMILES,CHO parental Ca,TRPN1 ag,OX1R antag-1,OX1R antag-2,TRPML3 agonist,OX1R Ca confirm,CHO Ca triplic
O=C(NC1CCS(=O)(=O)C1)c1ccccc1Cl (stereo not given),-7.2,/,6.0,-0.6,/,/,/
COc1ccc(S(=O)(=O)Nc2ccc(Oc3ccsc3C(=O)O)cc2)cc1,-3.5,/,1.4,3.0,/,/,/
Cc1cn(-c2cccnc2)c(C)c1CNC[C@H]1O[C@@H](n2cnc3c(N)ncnc32)[C@H](O)[C@@H]1O,-3.1,/,-3.8,17.3,/,/,/
COc1cc(S(=O)(=O)Nc2ccccc2C)ccc1Cl,-27.7,-1.6,37.4,-22.9,-0.2,/,/
CC(=O)c1ccc(NC(=O)/C(=C\c2ccc(F)cc2)NC(=O)c2ccco2)cc1,-13.9,/,12.7,-19.1,/,/,/
CN1C(=CC=C2C=C(I)C(=O)C(I)=C2)C(C)(C)c2ccccc21,/,7.7,/,/,2.3,/,/
Cc1ccc(-c2csc3ncnc(SCC(=O)NCC4CCCO4)c23)cc1 (stereo not given),-15.6,/,3.4,-27.2,/,/,/
O=C1CCCc2[nH]c3cccc(/C(=C/c4ccccc4)c4ccccc4)c3c21,4.4,/,47.7,38.9,/,19.1,0.5
CCc1cccc2cc3c(N)c(C(=O)Nc4ccc(S(=O)(=O)N5CCCC5)cc4)sc3nc12,33.2,1.7,12.6,46.1,2.3,17.3,19.8
Cc1cc(C)cc(N(CC(=O)Nc2ccc(-c3nc4ccc(C)cc4s3)cc2)S(C)(=O)=O)c1,-8.3,2.2,-3.8,36.6*,0.9,-3.5,-0.4
OCC1(Cc2cccc(Cl)c2)CCCN(Cc2ccc3cc(F)ccc3n2)C1 (stereo not given),-30.2,-0.5,54.7,31.8,-1.0,33.1*,-9.9
O=C(CSc1nnc(NCc2ccccc2)s1)c1ccco1,-13.6,-0.3,53.6,31.6,-0.5,7.2,10.1
COc1cccc(CN(C)C(=O)Cc2ccc(OC)c(S(=O)(=O)N3CCOCC3)c2)c1,-10.5,/,8.7,-11.1,/,/,/
Cc1cccc2c1cnn2C(=O)CCC(=O)NCc1ccc(F)cc1,7.5,/,17.2,49.7*,/,0.6,3.7
CCOC(=O)/C=c1\s/c(=C\c2ccc3c(c2)OCCO3)c(=O)n1CC(=O)NCC1CCCO1 (stereo not given),-11.4,0.4,16.4,103.3*,1.1,7.6,-11.5
CCOc1ccc(NS(=O)(=O)c2ccc(NC(=S)NC(=O)CC(C)C)cc2)cc1,-1.1,6.8,8.7,29.4,3.1,20.0,-7.7
O=C(CNc1cccc(S(=O)(=O)N2CCCC2)c1)Nc1ccc(C(F)(F)F)cc1,20.1,/,20.2,25.0,/,3.7,12.3
CCCn1cnc2c(=O)oc3ccccc3c21,11.4,-0.1,31.2,3.1,0.2,/,/
CC(C)(C)c1ccc(NC(=O)c2ccccc2)c([N+](=O)[O-])c1,-24.7,0.5,15.8,-59.0,0.4,/,/
Cc1cccc(NC(=O)CNC(=O)c2cccc(-n3cccc3)c2)c1C,-17.0,/,8.8,-14.3,/,/,/
CCn1c(=O)c2sccc2n(CC(=O)NC2CCCC2)c1=O,-4.1,/,17.0,3.9,/,/,/
O=C(CN1CCN(C(C(=O)Nc2ccc(F)cc2)c2ccccc2)CC1)NC1CC1 (stereo not given),-8.7,/,-0.7,-12.1,/,/,/
O=[N+]([O-])c1ccc(Nc2ccc(Cl)cc2)nc1,14.2,-1.4,31.1,23.4,0.3,/,/
COc1ccc(OC)c(S(=O)(=O)Nc2ccc(Oc3ccccc3)cc2)c1,13.2,-0.4,9.6,45.3,-0.7,9.2,9.5
CCOC(=O)c1ccc(NC(=O)c2cccc(S(=O)(=O)N3c4ccccc4CC3C)c2)s1 (stereo not given),6.3,2.5,50.9,34.4,1.2,26.5,25.2*
SMILES,CHO parental Ca,TRPN1 ag,OX1R antag-1,OX1R antag-2,TRPML3 agonist,OX1R Ca confirm,CHO Ca triplic
COc1cc(NC(=O)c2ccc(N)nc2)cc(C(=O)Nc2cccc(C(F)(F)F)c2)c1,-18.4,/,21.2,-37.4,/,/,/
Cc1c(Cl)ccc(S(=O)(=O)Nc2cccnc2)c1Cl,-14.4,/,19.6,-16.4,/,/,/
FC(F)(F)c1nnc(Nc2ccc(Cl)cc2)s1,16.7,6.3,9.1,42.4*,5.4,-8.5,-3.4
CC1CCCN(CCCNC(=O)c2nn(C)c3c2CS(=O)(=O)c2ccccc2-3)C1 (stereo not given),0.6,/,8.3,-0.4,/,/,/
O=C(c1ccc(S(=O)(=O)Nc2ccc(F)cc2)cc1)N1CCN(c2ccccn2)CC1,16.2,10.1,52.3,34.3,5.7,49.1*,13.7
C/C(CC(=O)NCc1ccccc1Cl)=N/NC(=O)c1ccccn1,-12.8,/,31.3,-19.9,/,/,/
COC(=O)CSc1nnc(-c2ccccn2)n1N,-5.8,0.0,4.2,-19.4,0.4,/,/
CN1C2CCC1CC(NC(=O)c1cc(Cl)cc3[nH]cnc13)C2 (stereo not given),-5.0,/,0.7,-14.2,/,/,/
COc1ccc(C(C)=O)c2c(O)cccc12,-7.6,-0.3,61.4,31.9,0.7,13.6,-3.6
Cc1cc(NC(=O)CN(C)CC(=O)Nc2ccc(Cl)c(C(F)(F)F)c2)no1,-10.5,/,12.0,40.2*,/,2.7,0.1
CCOC(=O)C1CCCN(c2ccc(NC(=O)c3snc4c(=O)[nH]cnc34)cc2)C1 (stereo not given),-7.9,-0.5,35.6,-10.2,-0.2,/,/
CC(O)c1nc2ccccc2n1CCCc1ccccc1 (stereo not given),-5.0,/,-3.9,-10.1,/,/,/
Cc1ccc(C)c(Cn2nnc(C(=O)Nc3ccc4c(c3)OCCO4)c2N)c1,15.0,/,5.8,22.5,/,36.0*,20.2
CCn1c(-c2ccccc2Cl)nn(CC(=O)NCCc2ccccc2)c1=S,-10.4,0.2,25.9,-22.0,0.1,/,/
COc1ccc(Cn2nnnc2CN(Cc2cc3cccc(C)c3[nH]c2=O)C2CCCC2)cc1,-21.3,0.6,32.9,-26.9,-0.7,/,/
O=C(NCCc1ccccc1)c1ccc2c(c1)S(=O)(=O)c1ccccc1C2=O,-19.2,/,24.4,-25.0,/,/,/
CCC(Oc1ccccc1)C(=O)OCC(=O)Nc1sccc1C(N)=O (stereo not given),0.5,/,13.4,43.8*,/,17.1,17.6
CC(=O)Nc1cccc(C(=O)/C=C/c2ccc(/C=C/C(=O)c3cccc(NC(C)=O)c3)cc2)c1,-24.0,0.7,16.8,-37.8,0.9,/,/
O=C(CSc1ccc(-c2cccs2)nn1)NCCc1ccccc1,-10.1,-1.0,30.1,-20.5,0.0,/,/

# Assay outcomes as filed in PubChem BioAssay.
